Laboratory results reported in PubChem BioAssay.
Results filed as inconclusive are left out.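 The calls were made as follows, unless noted: active = cell viability at or below a set limit in both duplicate runs, the limit being the all-compound median minus 4 SD (cut at about 23% in these data, passing the limit was not always enough); inconclusive = no clear call, values can overlap the other calls; inactive = the rest.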

Key:
[1] = OD615 S. cerevisiae growth inhibition, permissive medium, pilot counter-assay, permissive growth control for S. cerevisiae lifespan shortening project (AID 705;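 active = growth inhibition above 25% in both replicates, a cutoff set 3 SD above the mean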); conditions: OD615, 24 h, at 10 µM, active compounds read high
In short: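 Material: engineered DeaD yeast; compound dosing: one dose 10 µM, DMSO 0.25% final; measure: yeast growth inhibition indicated by reduced 24 h OD615; detection: OD615 turbidity read; incubation: cells pre-grown 4 h, then 24 h compound exposure, 30 °C humidified; medium: permissive synthetic complete medium with raffinose and galactose carbon sources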

[2] = Restrictive medium S. cerevisiae growth inhibition, OD615, pilot screen of yeast lifespan reduction project, restrictive growth control (AID 706;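 active = growth inhibition above a set limit, 3 SD over mean compound inhibition, in both replicates, cut at about 43% in these data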;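 also: modified DeaD lifespan yeast strain shifted to restrictive glucose medium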); conditions: OD615, 48 h, at 10 µM, active compounds read high
In short: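 material = engineered S. cerevisiae DeaD strain | medium = glucose-based CSMM-D restrictive medium | times = 4 h pre-incubation, 48 h exposure at 30 °C | technique = OD615 absorbance reading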

[3] = viability gain of MRP-1-high H69AR cells under doxorubicin, pilot screen, MRP-1 activator project, CellTiter-Glo, duplicate (AID 807;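 active = viability increase at or above a cutoff of the median across tested compounds plus 3 SD, cut at about 8.5% in these data, passing the limit was not always enough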;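 also: compound pretreatment 18-22 h then 72 h combined with doxorubicin; 0% = doxorubicin alone and 100% = vehicle without doxorubicin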); conditions: H69AR viability with doxorubicin, CellTiter-Glo luminescence; at 10 µM; active compounds read high
[4] = growth suppression of beta-catenin knockout HCT116, pilot screen, human colon tumor cells (AID 823); conditions: CellTiter-Glo, 60 h, at 10 µM, active compounds read low;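 also: 0% = wells killed by 20 µM Hyamine and 100% = untreated DMSO cell wells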
[5] = growth suppression of PTEN-deleted HCT116, pilot screen, cell-based, HCT116 clonal line, CellTiter-Glo (AID 824;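 active = viability at or below 27.92% in each of two runs, the all-compound median minus 4 SD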;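 also: 0% = 20 µM Hyamine control and 100% = vehicle cell control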); conditions: 60 h, at 10 µM, active compounds read low
[6] = inhibitors of the yeast RAM network, pilot screen, dse1pr::URA3 reporter, 5-FOA selection (AID 869;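 active = inhibition over a set limit, the all-compound mean plus 3 SD, in both replicate runs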;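 also: 0% = DMSO wells with no growth and 100% = 10 µM 1-NA-PP1 with full growth; RAM network block rescues cells from 5-FOA so hits raise OD615 growth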); conditions: S. cerevisiae dse1pr::URA3 5-FOA growth, OD615, 2 d; at 10 µM; active compounds read high; strain carries analog-sensitive mutant Cbk1 kinase
[7] = RAM signaling pathway blockade in yeast – S. cerevisiae, Pdr1DBD-CYC8 efflux-inhibited sensitized strain, primary screen (AID 1298;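 active = RAM network inhibition above 8.4% in each of two replicates, 3 SD over the compound average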;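 also: 0% = DMSO untreated cells without growth and 100% = 10 µM 1-NA-PP1 full growth; higher means more yeast growth rescued from 5-FOA killing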); conditions: S. cerevisiae cbk1-as DSE1-URA3 strain, 5-FOA growth OD615, 2 d; at 50 µM; active compounds read high

N#CC1=C2SCN(c3ccc(F)cc3)CN2C(=O)CC1c1cccc(F)c1 (stereo unspecified)
inactive: growth inhibition [1] 4.17% | growth inhibition [2] 7.57% | viability increase [3] -2.71% | viability [4] 104% | viability [5] 96.7% | inhibition [6] 1.06% | RAM network inhibition [7] 7.08%

COc1cc(C)c(S(=O)(=O)NCc2ccc3c(c2)OCO3)cc1C
inactive: growth inhibition [1] -2.38% | growth inhibition [2] 3% | viability increase [3] 0.6% | viability [4] 106% | viability [5] 102% | inhibition [6] -0.055% | RAM network inhibition [7] -0.06%

COCCN1Cc2cccc(C(=O)NCc3ccccn3)c2C1=O
inactive: growth inhibition [1] -2.71% | growth inhibition [2] -0.385% | viability increase [3] -0.59% | viability [4] 103% | viability [5] 110% | inhibition [6] 0% | RAM network inhibition [7] 1.61%

COC(=O)CCS(=O)(=O)c1cc(Cl)ccc1Cl
inactive: growth inhibition [1] -5.18% | growth inhibition [2] 7.17% | viability increase [3] -1.81% | viability [4] 95.4% | viability [5] 94.9% | inhibition [6] -1.08% | RAM network inhibition [7] 1.34%

C=CCOc1cccc(C2C(C(=O)c3ccco3)=C(O)C(=O)N2CCN2CCOCC2)c1 (stereo unspecified)
inactive: growth inhibition [1] -9.71% | growth inhibition [2] -10.5% | viability increase [3] -2.85% | viability [4] 94.1% | viability [5] 93.2% | inhibition [6] 0.795% | RAM network inhibition [7] -0.11%

Cc1ccc(-c2nc(CS(=O)(=O)CC(=O)NC3CCCCC3C)c(C)o2)cc1 (stereo unspecified)
inactive: growth inhibition [1] -15.3% | growth inhibition [2] -32.8% | viability increase [3] -0.44% | viability [4] 93% | viability [5] 87.4% | inhibition [6] 1.73% | RAM network inhibition [7] 7.21%

O=C(c1ccc(CNc2c(N3CCOCC3)c(=O)c2=O)cc1)N1CC=C(c2ccccc2)CC1
inactive: growth inhibition [1] -1.62% | growth inhibition [2] -7.31% | viability increase [3] -0.15% | viability [4] 95.3% | viability [5] 94.8% | inhibition [6] 2.02% | RAM network inhibition [7] 6.56%

COc1cccc(NC(=O)c2nnn(CCc3ccccc3)c2N)c1
inactive: growth inhibition [1] -1.48% | growth inhibition [2] 0.3% | viability increase [3] -6.11% | viability [4] 65.9% | viability [5] 50.7% | inhibition [6] 2.52% | RAM network inhibition [7] 0.72%

CC(NS(=O)(=O)c1ccc(Br)cc1)C(c1cccs1)N1CCN(C)CC1 (stereo unspecified)
inactive: growth inhibition [1] -5.18% | growth inhibition [2] 3.13% | viability increase [3] -2.85% | viability [4] 78.2% | viability [5] 84.2% | inhibition [6] 0.53% | RAM network inhibition [7] 0.88%

COc1ccc(Cl)cc1NC(=O)C1CCCO1 (stereo unspecified)
inactive: growth inhibition [1] 0.985% | growth inhibition [2] -9.53% | viability increase [3] -2.12% | viability [4] 98.9% | viability [5] 94.7% | inhibition [6] 1.42% | RAM network inhibition [7] 2.75%

Cc1ccc(S(=O)(=O)N2CCN(Cc3ccccc3C(F)(F)F)CC2)cc1
inactive: growth inhibition [1] -12.5% | growth inhibition [2] -27.7% | viability increase [3] -1.45% | viability [4] 78% | viability [5] 82.8% | inhibition [6] 0.92% | RAM network inhibition [7] 3.06%

Cc1cccc(CC(=O)Nc2cc(=O)n(C)c(=O)n2C)c1
inactive: growth inhibition [1] -3.74% | growth inhibition [2] -4.44% | viability increase [3] -1.1% | viability [4] 100% | viability [5] 97.4% | inhibition [6] 1.84% | RAM network inhibition [7] 0.48%

O=C(NC1CCCc2ccccc21)C1CCC(CNc2c(N3CCOCC3)c(=O)c2=O)CC1 (stereo unspecified)
inactive: growth inhibition [1] -6.7% | growth inhibition [2] 7.02% | viability increase [3] -0.75% | viability [4] 105% | viability [5] 107% | inhibition [6] 1.08% | RAM network inhibition [7] 1.43%

Cc1nnc(Sc2nc3c(c(=O)[nH]c(=O)n3C)n2CCCc2ccccc2)s1
inactive: growth inhibition [1] -8.19% | growth inhibition [2] -13.4% | viability increase [3] -2.42% | viability [4] 95.1% | viability [5] 94.7% | inhibition [6] 1.21% | RAM network inhibition [7] 2.87%

CCC(C)NC(=O)CS(=O)Cc1nc(-c2cccc(OC)c2)oc1C (stereo unspecified)
inactive: growth inhibition [1] -12.5% | growth inhibition [2] -1.45% | viability increase [3] -1.45% | viability [4] 98% | viability [5] 94.5% | inhibition [6] 1.23% | RAM network inhibition [7] 4.44%

CCCN(CCC)C(=O)COc1cc(=O)n(CC)c2ccccc12
inactive: growth inhibition [1] -17.4% | growth inhibition [2] -2.75% | viability increase [3] -1.75% | viability [4] 99.8% | viability [5] 89.3% | inhibition [6] 0.52% | RAM network inhibition [7] 0.9%

CCC(CO)Nc1ncnc2c1cnn2-c1ccc(OC)cc1 (stereo unspecified)
inactive: growth inhibition [1] -7.48% | growth inhibition [2] -7.47% | viability increase [3] 0.37% | viability [4] 104% | viability [5] 101% | inhibition [6] 2.01% | RAM network inhibition [7] -1.98%

C=CCn1c(SCCN2CCCCC2)nc2c1c(=O)[nH]c(=O)n2C
inactive: growth inhibition [1] -3.65% | growth inhibition [2] 6.96% | viability increase [3] -1.07% | viability [4] 109% | viability [5] 99.8% | inhibition [6] 1.17% | RAM network inhibition [7] 1.65%
